High-throughput results (PubChem)
NR2E3 ag-1 – NR2E3 (human) agonism | Q9Y5X4 | GST-NR2E3/biotin-RetCOR TR-FRET, 1536-well | inhibition of corepressor binding, % at 4.78 µM | hit rate 0.12% among 320,000 | AID 2300;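 active means percent inhibition above the cutoff of mean plus 3 SD of all tested compounds, set per screening campaign, cut at about 20% in these data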;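 further: 0% = DMSO wells and 100% = biotin wells as full block of FRET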
Target sequence (Q9Y5X4 whole entry, looked up): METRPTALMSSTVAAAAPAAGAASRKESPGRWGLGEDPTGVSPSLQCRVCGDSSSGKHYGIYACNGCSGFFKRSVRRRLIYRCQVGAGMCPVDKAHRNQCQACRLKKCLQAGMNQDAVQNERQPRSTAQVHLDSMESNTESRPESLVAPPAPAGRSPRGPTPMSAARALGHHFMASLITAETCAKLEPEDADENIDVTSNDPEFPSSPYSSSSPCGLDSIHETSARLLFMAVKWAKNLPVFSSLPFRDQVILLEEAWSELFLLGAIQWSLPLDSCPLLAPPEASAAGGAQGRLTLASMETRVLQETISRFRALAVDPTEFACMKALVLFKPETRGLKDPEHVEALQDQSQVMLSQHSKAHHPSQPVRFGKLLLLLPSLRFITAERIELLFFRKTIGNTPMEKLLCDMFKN
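Test system: GST-NR2E3 and biotin-RetCOR proteins | Quantity: 1.35 nM GST-tagged NR2E3 final | Medium: Tris pH 7.5 | Also added: 7 nM biotin-RetCOR | Dosing: Compound at 4.8 µM, single dose | Timing: 5 h at 4 °C | Detection: Time-resolved FRET | Read-out basis: Percent inhibition | Benchmarks: Biotin wells as high control, 0.6% DMSO wells as low control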
PG9 binder – binds the HIV-1 gp120 antibody PG9; TR-FRET gp120-PG9 antibody binding; inhibition, % at 6.7 µM; hit rate 0.43% among 360,000; AID 624416; in the data active means inhibition above about 8.5%
Rev-erbA mod – modulates human Rev-erb alpha binding to DNA; Rev-erbα–FITC-DNA binding, fluorescence polarization, 90 min; activity, % at 10 µM; hit rate 0.79% among 370,000; AID 1259318;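 active means activity above about 14%, limit read from the data; passing the limit was not always enough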;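 further: 0% = DMSO wells with 35 nM protein and 100% = DMSO wells with 750 nM protein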
PKA-R2B act – PKA-R2B complex activation. PKA-R2B holoenzyme dissociation, Cy5-IP20 fluorescence polarization; R2B truncated from residue 108, S112A mutant; 0% DMSO only, 100% 113 µM cGMP. activation, % at 11.4 µM. AID 504700. P22694+P31323. hit rate 0.079% among 340,000;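 active means activation above a cutoff set at the mean over all compounds plus 3 SD, cut at about 18% in these data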;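 further: higher means more holoenzyme dissociation and a rise in polarization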
PKA-R1A act – activators of PKA-R1A complex; P00514+P68181; PKA-R1A dissociation, Cy5-IP20 fluorescence polarization; scaled: DMSO 0%, 113 µM cGMP 100%; activation, % at 11.4 µM; hit rate 0.083% among 340,000;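 active means percent activation above the mean of all tested compounds plus 3 SD, cut at about 19% in these data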;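 further: higher means more PKAc released from R1A so a rise in polarization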
NR2E3 ag-2 – activates human NR2E3 receptor. Q9Y5X4. CHO-S Gal4-NCOR/VP16-NR2E3 two-hybrid, luciferase. inhibition of corepressor binding, % at 3.98 µM. hit rate 0.35% among 360,000. AID 602229;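 active means inhibition above the mean of all tested compounds plus 3 SD, cut at about 70% in these data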;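 further: 0% = DMSO with NR2E3 transfected cells and 100% = cells lacking NR2E3 construct; higher means lower luciferase signal from less NR2E3 corepressor binding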
PG9 binder conf – PG9 antibody binding, confirmed | shares compounds with PG9 binder | TR-FRET PG9 antibody binding, biochemical | inhibition, % at 6.7 µM | hit rate 90% among 1,500; in the data active means inhibition above about 9%
PGV04 Ab binding – binds control antibody PGV04 in PG9 binder counter-screen. inhibition, % at 6.7 µM. shares compounds with PG9 binder. hit rate 95% among 1,500. TR-FRET PGV04 antibody-gp120 binding, biochemical; in the data active means inhibition above about 9.5%
PG9 binder DR – small molecules binding HIV-1 gp120 antibody PG9; shares compounds with PG9 binder; TR-FRET PG9 antibody-gp120 binding inhibition; IC50, µM; 95 tested, under 10 active; AID 651848; in the data active means IC50 below about 10 µM
PGV04 DR counter – binds control antibody PGV04 in PG9 counter-screen; shares compounds with PG9 binder; TR-FRET binding to control antibody PGV04; IC50, µM; hit rate 20% among 95; AID 651937
PG126 DR counter – PG126 binding, dose response counter-screen; AID 651939; hit rate 20% among 95; shares compounds with PG9 binder; IC50, µM; TR-FRET binding to antibody PG126, counterscreen
Active calls of the source: *; x = no result shown; ! = a repeat was not active. Shown are actives, neighbours in structure and some others; about 1.6% of the full set was active somewhere. Unless noted, no stated cut-off is given here; in the data, active means IC50 below about 9 µM; inactive means the rest.

SMILES	NR2E3 ag-1	PG9 binder	Rev-erbA mod	PKA-R2B act	PKA-R1A act	NR2E3 ag-2	PG9 binder conf	PGV04 Ab binding	others
O=C(NCC(c1ccc(F)cc1)N1CCOCC1)c1ccc(OCc2ccccc2)cc1 (configuration not stated)	x	17.2*	0.3	7.1	-0.3	-4.9	16.7*	21.7*
Cc1ccc(-n2c(=O)c3sccc3n(CC(=O)NCc3ccco3)c2=O)cc1	1.2	-2.4	-2.5	4.4	1.7	-5.0	x	x
O=C(NCCC1=CCCCC1)c1coc(=O)c(Br)c1	0.9	45.9*	9.4	8.0	-8.7	42.5	57.3*	64.1*
Cc1ccc(NC(=S)NNC(=O)CSc2nnc(SCc3cccc4ccccc34)s2)cc1	x	x	1.6	x	x	x	x	x
COc1ccc(CC(=O)Nc2ccc(C)cc2S(=O)(=O)N2CCOCC2)cc1OC	x	x	6.8	x	x	x	x	x
CC(C)C(=O)N1CCC(Oc2cccnc2)CC1	x	x	-9.1	x	x	x	x	x
Cc1ccc(-n2c(=O)c3sccc3n(CC(=O)NCc3ccco3)c2=O)cc1F	1.7	9.4*	0.2	-1.0	3.2	-7.4	12.2*	19.3*
COc1ccc(C=O)cc1Cn1c(=O)n(CCC(=O)NCc2ccco2)c(=O)c2sccc21	3.1	14.1*	-4.2	-6.0	-9.2	8.6	7.2	17.2*
CCOc1cccc2sc(=NC(=O)c3ccco3)n(CC(=O)OC)c12	3.9	-1.4	4.6	7.1	1.3	-18.2	x	x
FC(F)(F)c1ccccc1NC(=S)OC1CCC12CCC(c1ccccc1)CC2 (configuration not stated)	x	x	-6.5	x	x	x	x	x
Cn1c(SCC(=O)N2CCc3ccccc32)nnc1-c1ccc(S(=O)(=O)N2CCCC2)cc1	2.0	9.5*	1.4	-8.1	3.4	7.3	17.4*	25.4*
COC(=O)C1CN(Cc2cn(CCC3OCCO3)nn2)CCS(=O)(=O)N1Cc1ccc(Cl)cc1 (configuration not stated)	x	x	-0.1	x	x	x	x	x
CCOC(=O)c1cnc(-n2nc(C)cc2C)nc1Nc1ccc(OC)cc1	-5.5	-1.9	-3.0	-12.6	-12.8	17.0	x	x
COc1ccc(CNS(=O)(=O)/C=C/c2ccccc2CNC(=O)OC(C)(C)C)cc1	x	x	4.2	x	x	x	x	x
O=C(CSc1nnc(-c2ccc(Br)cc2)n1C1CCCCC1)N1CCCC1	0.7	9.3*	-1.0	3.5	-10.9	1.2	8.7*	10.2*
CCc1ccccc1NC(=O)CSc1nc2ccccc2nc1N1CCOCC1	2.1	-0.2	14.6	3.2	-15.3	7.1	x	x
O=c1oc(-c2ccccc2F)nc2c1cnn2-c1ccccc1	1.1	20.4*	-0.7	-4.8	3.9	1.4	49.3*	57.9*
O=C(NCC1CCCO1)C1C2C=CC3(CN(Cc4cccs4)C(=O)C13)O2 (configuration not stated)	-0.9	-0.1	5.5	-10.1	4.7	-5.2	x	x
CCCCOc1ccc(C(=O)Nc2ccc3c(c2)C(=O)NC3=O)cc1	0.8	20.9*	-10.1	4.1	3.1	-1.1	6.5	11.4*
COc1cc(C(=O)Oc2ccccc2)ccc1OCc1c(C)noc1C	4.2	10.5*	-2.1	-4.3	-1.3	-16.0	16.9*	13.1*	PG9 binder DR=>67;PGV04 DR counter=>67;PG126 DR counter=>67
COc1ccccc1C(=O)Nc1ccc2c(C)cc(=O)oc2c1	3.7	16.9*	3.7	-5.9	4.3	-135.1	20.1*	29.8*
Cc1cnc(NC(=O)CCCSc2nc3ccccc3s2)s1	5.6	13.4*	7.3	7.3	-5.1	13.9	18.0*	24.6*
CCc1ccc(Nc2n[n+](-c3ccccc3)c(-c3ccc(N(CC)CC)cc3)s2)cc1	11.1	9.7*	4.8	3.5	-0.2	-18.4	18.2*	10.6*	PG9 binder DR=>67;PGV04 DR counter=>67;PG126 DR counter=>67
C=CCN(CC#Cc1ccc(C(F)(F)F)cc1)Cc1ccc(OC)cc1OC	x	x	5.6	x	x	x	x	x
Cc1ccc(-c2cc(C(=O)O)c3cc(Br)ccc3n2)s1	x	23.5*	1.1	-9.8	-6.8	-55.5	28.4*	42.9*
SMILES	NR2E3 ag-1	PG9 binder	Rev-erbA mod	PKA-R2B act	PKA-R1A act	NR2E3 ag-2	PG9 binder conf	PGV04 Ab binding	others
COc1ccc(C)cc1NC(=O)CSc1nnc(-c2ccc(Br)cc2)o1	5.7	10.8*	8.8	-4.5	-2.9	-10.4	19.4*	26.1*
CC1=Nc2ccc(C)cc2/C1=C/c1c(N)n2oc(C)cc2nc1=O	-18.9	16.9*!	-5.8	12.1	-3.9	11.7	19.5*	43.0*
CCOc1cc(OCC)cc(C(=O)NCc2ccco2)c1	2.4	8.9*	-5.8	-5.4	2.1	-12.3	4.6	5.5
OC[C@H]1O[C@@H](n2cnc3c(Nc4ccccc4)ncnc32)[C@H](O)[C@@H]1O	4.7	0.3	9.3	4.6	0.6	-14.0	x	x
C#CCn1c(=NC(=O)c2ccco2)sc2cccc(Cl)c21	-5.8	16.3*	18.1	-5.1	5.1	-51.7	16.0*	45.5*
COc1ccc(/C=C/S(=O)(=O)NC2CCCC2)c(CNC(=O)OC(C)(C)C)c1	x	x	2.2	x	x	x	x	x
CCCC(=O)Nc1ccc(C(=O)Nc2ccc([N+](=O)[O-])cc2OC)cc1	2.8	10.2*	-1.8	0.3	-6.6	-2.2	9.5*	16.7*
CCn1cc(CNC(=O)c2ccc(OC3CCN(Cc4ccccn4)CC3)cc2)cn1	1.7	0.3	3.4	12.1	-4.3	-6.6	x	x
COc1ccccc1CN1CC(C(=O)NCc2nc3ccccc3n2C)CCC1=O (configuration not stated)	x	-0.8	3.9	0.2	-6.5	-23.5	x	x
CCn1c(CNC(=O)C2CCCCC2)cc2ccccc21	4.1	31.9*	-4.9	-1.4	1.7	-9.9	15.8*	22.6*
